According to the EternaBench riboswitch data:

System: MS2 coat protein
Test: apparent Kd, MS2 coat protein; higher = weaker binding; RNA-MaP array
Procedure, shortened: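 Sequenced DNA templates on an Illumina sequencing chip were transcribed into the designed RNAs. These were incubated at room temperature in Tris-HCl pH 7.5 buffer containing KCl, MgCl2, BSA, DTT, tRNA and Tween20 with fluorescently labeled MS2 coat protein at 1.5 nM to 3 μM, with or without input ligand. Apparent Kd is the median of binding-curve fits per cluster, and designs with fewer than 10 clusters measured were excluded.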

[1] = designed as: OFF switch for flavin mononucleotide, no ligand
[2] = ligand present: flavin mononucleotide, designed as: OFF switch for flavin mononucleotide
[3] = designed as: ON switch for flavin mononucleotide, no ligand
[4] = ligand present: flavin mononucleotide, designed as: ON switch for flavin mononucleotide
[5] = designed as: ON switch for tryptophan, no ligand
[6] = ligand present: tryptophan, designed as: ON switch for tryptophan
[7] = designed as: OFF switch for theophylline, no ligand
[8] = ligand present: theophylline, designed as: OFF switch for theophylline

Sequence	apparent Kd [1] [nM]	apparent Kd [2] [nM]	also measured
AGAUCCUUGGUCAGGAUAUCCAAUAAAGCCGUUUGGGAGAAGGGACAUGAGGAUCACCCAUGUAAAUUGACCAC	12.2	32.3	
AAGCUACAUGAGGAUCACCCAUGUCUCACGUCACUAGGAUAUCUGAAGGUGACGAAGUUCAGAGAAGGAGUGCAUC			apparent Kd [3]: 97.2 nM; apparent Kd [4]: 83.2 nM
CUUGGCGCUCAGAAGGCCGUCCAUGCACGCGCUAGGACAUGAGGAUCACCCAUGUAUCUAUGGACGGAGGAUAUGAUUCUCUCG			apparent Kd [3]: 20.4 nM; apparent Kd [4]: 8.75 nM
GUUCGUCCUACGGCCGCCACUAAAACACAUGAGGAUCACCCAUGUUAGUAUCCUGGCUGGUGUGAUAGGACCGGGUAGGGAAGAA			apparent Kd (designed as: OFF switch for tryptophan, no ligand): 12.1 nM; apparent Kd (ligand present: tryptophan, designed as: OFF switch for tryptophan): 24.1 nM
UCGGACGGAGGAUAUACUAUGACUCCCACGGCAUGUUACGCACAUGAGGAUCACCCAUGUAGAAGGCCGCCUAA	4.27	7.41	
UCAUCUGGGUCUUUGGUGCACAUGAGGAUCACCCAUGUAACUUAGGAUAUUAGUUAUGAUAUGAUUAAGAAGGAAGUCGCUAUU	15.2	16.9	
GGAUGUAGACAGGAUAUUGCCAUUCCAAUGCGCCAAGAAGGGUCUACAUGAGGAUCACCCAUGUAAAGAAUAGG	207	106	
UAUGUACAUGAGGAUCACCCAUGUUAGGAUAUAUGGCCGCGCUUUAAACACCGUGCACAUAGAAGGAACAUUUG	35	33.7	
UACAUGAACGUCAGGAUAUUGGUAUAUUACCUAGCCAAGAAGGGACAUGAGGAUCACCCAUGUAUUCGGUCCAA	25.2	65.2	
GAACUGUGAGGAUAUACAUGAGGAUCACCCAUGUUUGUGUUGGCACGCACUCGGGCAAGUAGAAGGCACAGAUG	44	73.7	
ACAAUGUGAGGAUAUCGUAAGCAUGACUAUGGCGCUAACACCGAGAAGGCACAUGAGGAUCACCCAUGUCCUGA	6.84	10.7	
UAACCAAAUGGAUGACCACAUGAGGAUCACCCAUGUCGGCAACAGGAUAUUAUCAGAUGGGCUAAUAAGAAGGGUUACUCAGCC	14.9	13.2	
CGCUGCCGAAGAGGAUAUCCCACGACCCAAACUGGAGAAGGCUUUAGGUUUUGCCGACAUGAGGAUCACCCAUGUGUCAGUGCA	13.1	11.4	
UUAUAAGAGAUAGGAUAUUCCGACAAAAUCGAUGAAGAAGGAUCACUCAAAACAUGAGGAUCACCCAUGUAUAUAACAAAUGUU			apparent Kd [3]: 57.5 nM; apparent Kd [4]: 25.4 nM
ACAGGUAGAGGAUAUCGUGAAAGUCACAUGAGGAUCACCCAUGUGGUAAGCAUGUACGCCCGAGAAGGCUAACCGC	7.57	12.4	
CCUUAUUCAUAGAAGGAGUUCAUCCUACGUGGACUAGGAUAUAUAUUCGACAUGAGGAUCACCCAUGUAUCUGAGAUCGUGGUA	29.3	26.2	
GUUCUGCAUAAGGAUAUAUGAGCACACGCAGACAUAGAAGGUAUGACAUGAGGAUCACCCAUGUCCUCUCGAGA	8.5	8.65	
UAGCAAUUACAUGAGGAUCACCCAUGUCUAUCGCAGAACAAGCAGGAUAUAGUGACACGACUCCGCUAGAAGGGCUCCUCUGUU			apparent Kd [3]: 62.4 nM; apparent Kd [4]: 55.3 nM
AUUUAAAAGUUAGGAUAUCUCAUCAGCUCAAUAGAUGACAUGAGGAUCACCCAUGUGACCAAAGGAGAGAAGGAACUCAUAAUG	65.1	31.4	
GGGUACAUCUAGAAGGAGAAUCCUCUUGACAUGAGGAUCACCCAUGUCGUAGUCAAGACUAAAAUCUAGGAUAUAGCUGUGCGU	233	165	
CAGUGAGAGUCGGCCGCCACUUAACGCAAGUAGCGCAACCCAAAACAUGAGGAUCACCCAUGUCGAAGGACCGGGACAAUGAGCG			apparent Kd [5]: 12.9 nM; apparent Kd [6]: 12.2 nM
UUUACCGACACAGAUCACUAAAACCUUGAUACCAGUCCCAGUGGCGACCCUUGGCAGCAAUAUACAUGAGGAUCACCCAUGUGCA			apparent Kd [7]: 14.7 nM; apparent Kd [8]: 16.7 nM
UUUUUCCUGUAUAUCGGUACAUGAGGAUCACCCAUGUUCCCAGAGGAUAUUUGAUGGUGGGUAACAAAGAAGGCUGGCUACAGG			apparent Kd [3]: 20.6 nM; apparent Kd [4]: 9.31 nM
AACAAACACAUGAGGAUCACCCAUGUCCUUGAUAUAAUUACUCAGGAUAUCAUGUCCUCUCACCGUGAGAAGGGAGUCAAAACC			apparent Kd [3]: 76.8 nM; apparent Kd [4]: 59.5 nM
GCUAGUUCACAGAAGGCGUCCGUGGGUGGCGCCUUACAUGAGGAUCACCCAUGUCAACCGUGCGACGAGGAUAUGUCAAUCGCA	22.5	21.6	
GCUGUAGAAGGAUAUCACAGGAUGGACAUGAGGAUCACCCAUGUUCUUUACUCCGCACCUUGAGAAGGUCUAAGUC	6.27	5.88	
GACCACAUGAGGAUCACCCAUGUCUUGGUCCGAGGACCGGUACGGCCGCCACUCGAGAGCCGUACAAAUAAACGGAGUGCCAUCA			apparent Kd [5]: 15.9 nM; apparent Kd [6]: 13.5 nM

Sequence	apparent Kd [1] [nM]	apparent Kd [2] [nM]	also measured
CGUGGCAAUCAAGGAUAUCACUUCUAGAUACCGUGAGAAGGUGAGCGUCUCUGCAAAGAGCGGGACAUGAGGAUCACCCAUGUA			apparent Kd [3]: 255 nM; apparent Kd [4]: 162 nM
GAAUCAUGACAGAAGGCACGGAAUACCCGGCUGUGAGGAUAUGUUUGAAAACAGACAUGAGGAUCACCCAUGUCCGAAGUGUCU	301	555	
ACUACGCUAGGAUAUACGAGGAGUGCAUGGAAGCGUUUGACACAUGAGGAUCACCCAUGUAGAAGGAGCUGCAA	7.75	16.1	
CUGUGAGUAGGAUAUGAUCACAAGUACAUGAGGAUCACCCAUGUGUGGCUCUGUACCGCCUCAGAAGGACUCGUCU	28	94.8	
AACCGACAUGAGGAUCACCCAUGUGAGGAUAUGUUCGAGCUGGCAGGACCACCCUGGGACAGAAGGCACGUGAA	11.2	17.7	
CAGAACAACGAAGGAUAUGCGAAACAUGAGGAUCACCCAUGUGUGGUUUUACUCAAACACCUGUCGCAGAAGGUCGCGUAACGA	37.9	31.1	
UUUUCUGAGGAGAAGGACGACCACAAACAUGAGGAUCACCCAUGUCUUACUAUCUGACCGCCAUCGUAGGAUAUCCCGAGGGAG			apparent Kd [3]: 11.2 nM; apparent Kd [4]: 10.2 nM
UCGUGCAGUGAGGAUAUCCCGAAGGCUUCCAUUGGAGAAGGCACUACAUGAGGAUCACCCAUGUGGCUUGAUAA	44	56.5	
GUUCGUAGGUAGGAUAUAAGAGCUGUACUCUUCUUAGAAGGACCCACAUGAGGAUCACCCAUGUUUUGGGCGUG	10.3	35.5	
CUCUUGCGGUUAGGAUAUUCCCUUGAAAACAAUGAAGAAGGAACCAGAUGAUCACAUGUCCUACAUGAGGAUCACCCAUGUUAA	353	211	
ACCUAAGCCACAGAUACCAGAGUAAUAGGCCAAUUUCAAAACAUGAGGAUCACCCAUGUACUCCCUUGGCAGCUGCGAAUCGAAA			apparent Kd [7]: 10.9 nM; apparent Kd [8]: 15.2 nM
CCCAUACAUGAGGAUCACCCAUGUGUUGAUACCAGCAUAUGUAGAUGCCCUUGGCAGCAAGCUUGGGUCACUGGAAAACAUCUAA			apparent Kd (designed as: ON switch for theophylline, no ligand): 25.9 nM; apparent Kd (ligand present: theophylline, designed as: ON switch for theophylline): 56.5 nM
AAAGCCUUUCUAGGAUAUCAAUACAGUCGUGGUUGAGAAGGAGAAACUGCGUUCUAGACAUGAGGAUCACCCAUGUCCUCAAUG			apparent Kd [3]: 98.6 nM; apparent Kd [4]: 71.9 nM
UAUUGUUUAGGAUAUACAUGAGGAUCACCCAUGUCAACGACCGUUAUAAAAUCUAAGUGUAGAAGGAAACGCCC	13.4	12.1	
CUCCUGGCAGGAUAUACAUGAGGAUCACCCAUGUUCCGAGCGUCCCAAACGACACGGUGUAGAAGGGCCAAGAU	12.8	17.3	
CAGUUACAUGAGGAUCACCCAUGUUUUUAACGCAGAGGAUAUCCGGUGGUUAAUGGCUCAGGAGAAGGCUGUGGUC			apparent Kd [3]: 16.3 nM; apparent Kd [4]: 9.37 nM
CUAAUUAUCGAGAAGGAACGACGCAUCACCGAUCUAGCACACAUGAGGAUCACCCAUGUACACCGUUAGGAUAUCGCAAACCAG	8.46	9.82	
GACGCGAGCGCACUUACAUGAGGAUCACCCAUGUGUUCCGAAAGAAGGGCUAGUGUACCCGCAGAGCAGGAUAUUUCGAUUUGC			apparent Kd [3]: 186 nM; apparent Kd [4]: 121 nM
ACCACAGAGUAGAAGGUCCGACACGGCUCGUCGGAAGGAUAUACAUAUUGUUAGAGAUGGGAACAUGAGGAUCACCCAUGUGUC			apparent Kd [3]: 16.2 nM; apparent Kd [4]: 9.9 nM
CGGAAGUGCAGCGCUUAAAGUACAUGAGGAUCACCCAUGUGAAAGGAUAUAUCGAAGUCAAAAUAAUAGAAGGUUCAGUGGGAU	22.6	21.1	
AUCUAGUGCCUCAAGGAUAUGCACAGAGAGACAUGAGGAUCACCCAUGUAACAAGCAUGCUCAACGCAGAAGGUGACACUUAAGAU			apparent Kd [3]: 39.2 nM; apparent Kd [4]: 12.7 nM
CACUUCAUAAUAGGAUAUCAUGGAUGACAUGAGGAUCACCCAUGUCCGCACUCUUCAACUACACGUGAGAAGGAUUCGCGGGUC			apparent Kd [3]: 194 nM; apparent Kd [4]: 130 nM
GACGUGGAGUCAGGAUAUCGACGACAUUCUUAGCGAGAAGGGACCUAGCUUAGAUCAACAUGAGGAUCACCCAUGUCGAGUUUC	21.7	20.4	
UUGUCCCGAGGAUAUGAGAGGGAGUACAUGAGGAUCACCCAUGUCAUGAAUCUUCAUAUCUCAGAAGGCGGUUGAU	4.85	6.24	
CAUUCACUAACUCCACAUGAGGAUCACCCAUGUUGAGGUCCGAGAAGGUGCACUACGUGGGAGCGCAAGGAUAUCGCCUAGUAA			apparent Kd [3]: 9.84 nM; apparent Kd [4]: 7.64 nM
UGAUUACAUGAGGAUCACCCAUGUGACUACGCCUCAGGAUAUGAUGACAAAUUCUAGAAGUCAGAAGGGAGUUUGU			apparent Kd [3]: 29.1 nM; apparent Kd [4]: 21.3 nM
CGGAGUAUGACGGCCGCCACUUGCCGGGCGCAGCUGGCUGCUUGACAUGAGGAUCACCCAUGUCCAAGGACCGGGUCAUUCCUCG			apparent Kd [5]: 121 nM; apparent Kd [6]: 83.9 nM
